Activity calls are given as the source filed them. No cut-off for these calls is given here.
Tests used:
MDA-MB-468 = assay: Anticancer activity against human MDA-MB-468 cells after 48 hrs by SRB assay; assay type: functional; settings: MDA-MB-468, 48 h
KM12 = assay: Anticancer activity against human KM12 cells after 48 hrs by SRB assay; assay type: functional; settings: KM12, 48 h
TK-10 = assay: Anticancer activity against human TK10 cells after 48 hrs by SRB assay; assay type: functional; settings: TK-10, 48 h
RPMI-8226 = assay: Anticancer activity against human RPMI8226 cells after 48 hrs by SRB assay; assay type: functional; settings: RPMI-8226, 48 h
SF-268 = assay: Anticancer activity against human SF268 cells after 48 hrs by SRB assay; assay type: functional; settings: SF-268, 48 h
NCI-H522 = assay: Anticancer activity against human NCI-H522 cells after 48 hrs by SRB assay; assay type: functional; settings: NCI-H522, 48 h
SR = assay: Anticancer activity against human SR cells after 48 hrs by SRB assay; assay type: functional
UACC-257 = assay: Anticancer activity against human UACC257 cells after 48 hrs by SRB assay; assay type: functional; settings: UACC-257, 48 h
A498 = assay: Anticancer activity against human A498 cells after 48 hrs by SRB assay; assay type: functional; settings: A498, 48 h
BT-549 = assay: Anticancer activity against human BT549 cells after 48 hrs by SRB assay; assay type: functional; settings: BT-549, 48 h
SK-MEL-5 = assay: Anticancer activity against human SK-MEL-5 cells after 48 hrs by SRB assay; assay type: functional; settings: SK-MEL-5, 48 h
RXF 393 = assay: Anticancer activity against human […] cells after 48 hrs by SRB assay; assay type: functional; settings: RXF 393, 48 h
T47D = assay: Anticancer activity against human T47D cells after 48 hrs by SRB assay; assay type: functional
A-375 = assay: Induction of apoptosis in human A375 cells assessed as increase in PPAR protein level at 4 uM after 24 hrs by Western blotting; assay type: functional, cell-based
Procedure, shortened: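 A375 cells were treated for 24 h and lysed in ice-cold RIPA buffer (1% NP-40, 0.5% deoxycholate, 0.1% SDS, protease inhibitors). Protein was quantified by Bradford assay, and 30 µg/lane was run on 12% SDS-PAGE and transferred to PVDF. Membranes were blocked 2 h at RT in TBST with 5% blocker, incubated with primary antibody overnight at 4 °C, then with HRP secondary (1:2000, 1 h, RT). Detection was by chemiluminescence, with β-actin as loading control.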

OVCAR-5 = assay: Anticancer activity against human OVCAR5 cells after 48 hrs by SRB assay; assay type: functional; settings: OVCAR-5, 48 h
SN12C = assay: Anticancer activity against human SN12C cells after 48 hrs by SRB assay; assay type: functional
SW-620 = assay: Anticancer activity against human SW620 cells after 48 hrs by SRB assay; assay type: functional; settings: SW-620, 48 h
EKVX = assay: Anticancer activity against human EKVX cells after 48 hrs by SRB assay; assay type: functional
HOP-92 = assay: Anticancer activity against human HOP92 cells after 48 hrs by SRB assay; assay type: functional; settings: HOP-92, 48 h
SNB-75 = assay: Anticancer activity against human SNB75 cells after 48 hrs by SRB assay; assay type: functional; settings: SNB-75, 48 h
Malme-3M = assay: Anticancer activity against human MALME-3M cells after 48 hrs by SRB assay; assay type: functional
HOP-62 = assay: Anticancer activity against human HOP62 cells after 48 hrs by SRB assay; assay type: functional; settings: HOP-62, 48 h
Procedure, shortened: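 Grown in RPMI 1640 with 10% FBS and 2 mM L-glutamine at 37 °C, 5% CO2. Seeded at densities set by doubling time, then preincubated 24 h. Continuous 48 h drug exposure at four concentrations (0.1, 1, 10, 100), triplicate wells. Fixed with cold TCA (final 10%) at 4 °C, 60 min. Stained with 0.4% SRB in 1% acetic acid, eluted with 10 mM Tris base, read at 540/690 nm. Percent growth versus control wells.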

SK-MEL-28 = assay: Anticancer activity against human SK-MEL-28 cells after 48 hrs by SRB assay; assay type: functional; settings: SK-MEL-28, 48 h
UACC-62 = assay: Anticancer activity against human UACC62 cells after 48 hrs by SRB assay; assay type: functional; settings: UACC-62, 48 h

`COc1ccc(C2=NOC(c3cc(OC)c(OC)c(OC)c3)C2)cc1OCCCCOc1cc2c(cc1OC)C(=O)N1CCC[C@H]1C=N2` (some centres undefined) was tested, and the GI50 (MDA-MB-468) was 220 nM, the GI50 (KM12) was 220 nM and the GI50 (TK-10) was 280 nM. It also gave a GI50 (RPMI-8226) of 240 nM, a GI50 (SF-268) of 340 nM and a GI50 (NCI-H522) of 120 nM. For the same molecule, the GI50 (SR) was 140 nM, the GI50 (UACC-257) was 270 nM and the GI50 (A498) was 180 nM. The GI50 (BT-549) was 90 nM, the GI50 (SK-MEL-5) was 160 nM and the GI50 (RXF 393) was 210 nM. For the same molecule, the GI50 (T47D) was 280 nM, the Activity (A-375) was “Active” and the GI50 (OVCAR-5) was 420 nM. It also gave a GI50 (SN12C) of 300 nM, a GI50 (SW-620) of 230 nM and a GI50 (EKVX) of 460 nM. It also gave a GI50 (HOP-92) of 310 nM, a GI50 (SNB-75) of 320 nM and a GI50 (Malme-3M) of 210 nM. For the same molecule, the GI50 (HOP-62) was 270 nM, the GI50 (SK-MEL-28) was 200 nM and the GI50 (UACC-62) was 160 nM.
